From PubChem BioAssay
Rows were chosen to be rich in hits. Some 3.5% of all compounds tested hit in one or more screens of this group.
Cneo AK release = causes C. neoformans cell lysis. AID 651654. adenylate kinase release luminescence, 4 h; normalised: neutral wells 0, clomiphene wells 100. lysis activity, % at 15 µM. 360,000 compounds, 0.2% hits;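 active means mean lysis activity across replicates of at least 80%, whatever share of replicates individually reach that level; inactive means mean lysis activity below 80%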
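Test system: log-phase Cryptococcus neoformans yeast cells; Quantity: yeast cell density of 5 × 10^6 cells/mL; Buffer or medium: YPD; Doses: single compound concentration per well; Timing: 4 h at 37 °C static, read 1 h later; Measured by: AK luminescence; Read-out basis: lysis from increased AK signal; Control set: Clomiphene as positive control.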
Wnt act = activates Wnt/beta-catenin signaling in a reporter cell assay | activation, % at 9.35 µM | 300,000 compounds, 1.2% hits | AID 743398 | activator, plate reader; in the data active means activation above about 30%, passing the limit was not always enough; inconclusive means no clear call, values can overlap the other calls;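 further: 0% = neutral control wells and 100% = positive control wells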
HIV Env fusion = inhibitors of HIV Env-mediated cell fusion | inhibition, % at 12.3 µM | HeLa-JRFL Env/CEM21 cell fusion, luciferase | 360,000 compounds, 1.1% hits;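 active means mean replicate inhibition score of at least 50 and every replicate individually at or above 50; inconclusive means only one of the two criteria met; inactive means mean below 50 and not all replicates reaching 50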;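 further: 0% = plate neutral controls and 100% = maraviroc near 300 nM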
MITF act = increases MITF-driven TRPM1 promoter luciferase signal | SK-MEL-5 TRPM1-promoter luciferase, 24 h; % of positive control, neutral wells = 0 | activation, % at 12.5 µM | 300,000 compounds, 0.75% hits;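 active means mean activation of at least 80% with every replicate also reaching 80%; inconclusive means mean reaches 80% but some replicate falls short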;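 further: 0% = neutral control wells and 100% = parthenolide positive control wells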
esBAF inh = inhibitors of esBAF chromatin remodeling in mouse ES cells. Bmi1-luciferase knock-in reporter, 24 h; 100% = twice the neutral-well signal. reporter increase, % at 12.5 µM. 350,000 compounds, 2% hits. AID 602393; in the data active means activation above about 40%; inconclusive means no clear call, values can overlap the other calls;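 further: 0% = median of the plate's neutral control wells and 100% = double that signal; a rise in the Bmi1 reporter signal indicates esBAF inhibition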
ERAP1 HTS inh = inhibitors of human ERAP1 aminopeptidase | inhibition, % at 10.7 µM | recombinant ERAP1, Leu-AMC fluorescence, 60 min | 340,000 compounds, 0.15% hits;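 active means mean replicate inhibition of at least 30%, or all replicates individually reaching that 30% level; inactive means mean below 30% and not every replicate reaching it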;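 further: 0% = neutral control wells and 100% = L-leucinethiol positive control wells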
Target sequence (Q9NZ08 whole entry, looked up): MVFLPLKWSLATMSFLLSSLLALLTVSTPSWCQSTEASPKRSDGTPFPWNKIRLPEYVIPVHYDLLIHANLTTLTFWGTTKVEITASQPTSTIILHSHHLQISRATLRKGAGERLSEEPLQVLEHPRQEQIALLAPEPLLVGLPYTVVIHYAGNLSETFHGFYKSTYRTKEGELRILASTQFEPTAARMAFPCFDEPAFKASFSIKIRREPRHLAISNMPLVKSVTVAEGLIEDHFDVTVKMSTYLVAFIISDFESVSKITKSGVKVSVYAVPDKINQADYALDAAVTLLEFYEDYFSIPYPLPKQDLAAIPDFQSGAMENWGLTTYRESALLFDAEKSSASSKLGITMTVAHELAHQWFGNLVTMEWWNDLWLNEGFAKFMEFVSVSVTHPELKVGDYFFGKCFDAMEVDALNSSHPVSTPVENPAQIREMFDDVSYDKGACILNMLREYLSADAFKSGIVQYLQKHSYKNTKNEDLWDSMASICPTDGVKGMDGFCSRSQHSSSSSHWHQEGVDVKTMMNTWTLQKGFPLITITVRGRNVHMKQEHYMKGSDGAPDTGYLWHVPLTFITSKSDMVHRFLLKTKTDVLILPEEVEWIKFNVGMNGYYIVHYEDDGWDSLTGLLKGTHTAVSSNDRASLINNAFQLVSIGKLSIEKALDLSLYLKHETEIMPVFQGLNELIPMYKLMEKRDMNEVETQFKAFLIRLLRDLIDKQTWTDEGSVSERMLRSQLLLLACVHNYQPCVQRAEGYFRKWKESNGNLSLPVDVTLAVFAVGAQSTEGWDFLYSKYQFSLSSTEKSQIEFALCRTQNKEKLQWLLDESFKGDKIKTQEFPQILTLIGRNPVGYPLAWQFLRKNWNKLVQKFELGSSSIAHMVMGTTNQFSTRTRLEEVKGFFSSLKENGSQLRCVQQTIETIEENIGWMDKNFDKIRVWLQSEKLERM
An asterisk follows results filed as active; u = inconclusive; x = no result shown; [ ] = dose if it differs, or a comment.

SMILES	Cneo AK release	Wnt act	HIV Env fusion	MITF act	esBAF inh	ERAP1 HTS inh
Cc1ccsc1C(=O)OCC(=O)Nc1sccc1C(N)=O	x	x	-82	x	88*	x
Cc1c(Cl)cccc1NC(=S)NC(=O)c1ccccc1	12	0	-4	x	60*	3
CCCCCc1ccc2cc(C#N)ccc2n1	1	1	-29	x	48*	0
COc1cccc(/C=N/NC(=O)CN(C)S(=O)(=O)c2ccccc2)c1OC	-1	13	x	42	56*	-3
Nc1nonc1C(=O)NCCNCc1ccccc1OCc1ccccc1F	1	x	-67	x	-22	x
CCCCn1c(=N)n(CC(=O)c2ccc(Br)s2)c2ccccc21	3	1	24	-90	0	-2
CCCN(C)C[C@@H]1OCCCC[C@@H](C)Oc2ccc(NS(=O)(=O)c3cccs3)cc2C(=O)N([C@H](C)CO)C[C@@H]1C	-1	x	1[16.7 µM]	x	-7	-85
CN(C)CC(=O)Nc1ccc2c(c1)[C@@H]1C[C@H](CC(=O)N3CCN(C)CC3)O[C@@H](CO)[C@@H]1O2	43	x	x	x	4	-1
CN(C)C(=O)c1ccc(-c2ccc3c(c2)[C@H]2[C@H](CCN2C(=O)C2CCCC2)[C@@H](CO)N3C)cc1	x	x	x	x	x	2
C[C@@H]1CCCCO[C@H](CN(C)C(=O)C2CCCCC2)[C@@H](C)CN([C@@H](C)CO)C(=O)c2cc(NC(=O)Nc3ccc(F)cc3)ccc2O1	-3	x	57*[16.7 µM]	x	-88	3
Cc1ccccc1S(=O)(=O)NCC[C@H]1CC[C@@H](NC(=O)C2CCOCC2)[C@@H](CO)O1	0	x	-3[16.7 µM]	x	1	0
CC(C)(C)NCC(=O)N/N=C/c1ccc(OCc2ccccc2)cc1	x	-2	-7	87*	x	2
Cc1cc(N)n2ncc(-c3ccccc3)c2n1	-2	x	x	65	51*	x
O=C(C[C@@H]1CC[C@@H](NC(=O)c2ccncc2)[C@H](CO)O1)Nc1ccc(-c2ccccc2)cc1	x	x	x	x	x	1
C[C@H](CO)N1C[C@H](C)[C@H](CN(C)C(=O)C2CCOCC2)Oc2ncc(C3=CCCC3)cc2C1=O	-3	x	3[16.7 µM]	x	-11	2
Cc1ccc2c(c1)Sc1ccccc1CC2=O	1	-6	x	-2	61*	x
O=C(Nc1ccccc1O)c1csc2c1CCCC2	0	38*	u	49	x	1
CC(C)NC(=O)N(C)C[C@H]1Oc2ccc(NC(=O)C3CCCCC3)cc2CC(=O)N([C@@H](C)CO)C[C@H]1C	-8	x	0[16.7 µM]	x	-8	-3
Cc1cnc(C(=O)OCC(=O)Nc2ccc(OCc3ccccc3)cc2)cn1	0	32*	-14	96*	u	-1
CSc1ncccc1C(=O)OCc1ccccc1F	x	-1	x	56	50*	x
CCOC(=O)c1cnn(-c2ccccc2)c1NC(=O)c1ccccc1C	0	39*	-16	-4	-8	x
O=C(NCCc1ccccc1)c1ccc(Cl)c([N+](=O)[O-])c1	-5	14	-24	53	7	x
Cc1cccc(/C=N/N2CCN(c3ccccc3)CC2)c1	1	20	-197	100*	35	x
CN(Cc1ccccc1)C(=O)c1[nH]cnc1C(=O)Nc1cccc(Cl)c1	-3	15	-42	47	45*	16
CCN1CCN(c2ccc(NC(=O)c3cccc(F)c3)cc2Cl)CC1	-3	9	-5	128*	33	-7
SMILES	Cneo AK release	Wnt act	HIV Env fusion	MITF act	esBAF inh	ERAP1 HTS inh
CCn1ncc(C2=NOC(C(=O)Nc3ccc(C)cc3)C2)c1C (centres undefined)	x	-4	42*	-21	x	x
COc1ccccc1-c1ccc([C@@H]2[C@@H](C#N)N[C@@H]2CO)cc1	-3	x	x	x	4	2
Cc1ncoc1C(=O)NC1CCCc2c1cnn2-c1cc(F)cc(F)c1 (centres undefined)	x	0	20	x	x	2
CN(C)c1ccc2c(c1)[C@@H]1C[C@@H](CC(=O)NC3CCCC3)O[C@H](CO)[C@@H]1O2	2	x	20[16.7 µM]	x	1	-2
Cc1ccc(C(=O)CSc2nc(C(C)C)nc3ccccc23)cc1	1	36*	-17	-6	0	1
CO[C@H]1CN(C)C(=O)c2cc(NC(=O)C3CCOCC3)ccc2OC[C@H](C)N(Cc2cccnc2)C[C@@H]1C	-3	x	9[16.7 µM]	x	-5	x
C[C@@H]1CN([C@H](C)CO)S(=O)(=O)c2ccc(-c3ccccc3)cc2O[C@H]1CN(C)C(=O)C1CCCCC1	105*	x	23[16.7 µM]	x	-22	-2
O=C(Nc1ccccc1F)N1C[C@H]2[C@@H](c3ccccc31)[C@H](CO)N2C(=O)C1CCCC1	-3	x	x	x	20	1
CC1CCCN(C(=O)CCc2nnc(-c3ccc4c(c3)OCO4)o2)C1 (centres undefined)	-2	14	-19	22	42*	-5
C[C@H](CO)N1C[C@H](C)[C@@H](CN(C)Cc2ccc3c(c2)OCO3)Oc2ccc(NC(=O)NC3CCCCC3)cc2C1=O	-3	x	6[16.7 µM]	x	3	-2
C[C@@H]1CN([C@@H](C)CO)C(=O)Cc2cc(NC(=O)Nc3cccc4ccccc34)ccc2O[C@H]1CN(C)S(=O)(=O)c1cccs1	-4	x	16[16.7 µM]	x	-1	x
Clc1cccc(CNc2ccn3nc(-c4ccccc4)cc3n2)c1	0	5	-24	x	50*	11
COc1ccc2c3c(n(C)c2c1)[C@@H](CO)N(C)CC31CN(C(=O)c2ccccc2F)C1	x	x	x	x	x	-3
Cc1ccccc1S(=O)(=O)NCC[C@@H]1CC[C@@H](NC(=O)C2CCCCC2)[C@H](CO)O1	3	x	-8[16.7 µM]	x	3	-3
C[C@@H]1CN([C@@H](C)CO)C(=O)c2cc(NS(=O)(=O)c3ccccc3)ccc2O[C@@H]1CN(C)S(=O)(=O)c1cn(C)cn1	-5	x	-1[16.7 µM]	x	4	-1
C[C@H]1CN([C@@H](C)CO)C(=O)c2cc(NS(=O)(=O)c3ccc(Cl)cc3)ccc2O[C@H]1CN(C)CC1CC1	37	x	9[16.7 µM]	x	-9	-5
COc1ccc(/C=C/C(=O)c2c(O)cc(C)oc2=O)c(OC)c1	3	15	x	10	64*	x
COc1ccccc1C(=O)Nc1nc2ccccc2s1	-5	-8	79*	x	-84	3
Cc1noc(C)c1NC(=O)N(C)C[C@H]1Oc2ccc(NS(=O)(=O)c3c(C)noc3C)cc2CC(=O)N([C@@H](C)CO)C[C@H]1C	-1	x	0[16.7 µM]	x	0	0
Cc1ccc(SCc2cn3cc(Cl)ccc3n2)cc1	x	35*	-19	x	x	0
CCc1ccccc1N(C(=O)CNC(=O)c1ccco1)C(C(=O)NC1CCCC1)c1cccnc1 (centres undefined)	-1	-2	-3	2	-6	1
Nc1ccc2c(c1Br)Cc1ccccc1-2	x	27	-10	-1	34	1
O=C(Nc1cc2c(cc1C(=O)O)OCCCO2)c1ccc(C(F)(F)F)cc1	-8	20	-12	31	55*	-4
CC1CCCN(C(=O)c2cc3c(=O)n4ccccc4nc3s2)C1 (centres undefined)	0	12	-17	22	62*	-24
Nc1ccccc1-n1nc2ccc3ccccc3c2n1	-5	55*	-263	x	41*	-5
NC(=S)N/N=C/c1ccc(-c2cc(Cl)cc(Cl)c2)o1	10	x	x	1	3	x
CCCC(=O)Nc1ccc2c(c1)OC[C@@H](C)N(Cc1ccccn1)C[C@@H](C)[C@H](OC)CN(C)C2=O	94*	x	-15[16.7 µM]	x	-24	7
